Legend:
Jurkat [1] = assay: Cytotoxicity against human Jurkat cells assessed as cell viability at 10 uM measured after 48 hrs by WST-1 assay relative to control; type: functional; settings: read-out: Activity
Outline: (§1)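 Ten-line human panel (9 cancer, 1 non-cancerous). Cells were seeded at a pre-established optimal density (500–30 × 10³ per well) and settled overnight. Compounds came from 10 mM DMSO stocks and were tested at two concentrations. WST-1 readout followed the manufacturer's protocol at the end of cultivation. Viability is expressed as % of untreated control cells, mean of three independent experiments.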

MOLT-4 [2] = assay: Cytotoxicity against human MOLT-4 cells assessed as cell viability at 10 uM measured after 48 hrs by WST-1 assay relative to control; type: functional; settings: read-out: Activity; outline: as §1
A549 [3] = assay: Cytotoxicity against human A549 cells assessed as cell viability at 10 uM measured after 48 hrs by WST-1 assay relative to control; type: functional; settings: read-out: Activity; outline: as §1
HT-29 [4] = assay: Cytotoxicity against human HT-29 cells assessed as cell viability at 10 uM measured after 48 hrs by WST-1 assay relative to control; type: functional; settings: read-out: Activity; outline: as §1
PANC-1 [5] = assay: Cytotoxicity against human PANC-1 cells assessed as cell viability at 10 uM measured after 48 hrs by WST-1 assay relative to control; type: functional; settings: read-out: Activity; outline: as §1
A2780 [6] = assay: Cytotoxicity against human A2780 cells assessed as cell viability at 10 uM measured after 48 hrs by WST-1 assay relative to control; type: functional; settings: read-out: Activity; outline: as §1
HeLa [7] = assay: Cytotoxicity against human HeLa cells assessed as cell viability at 10 uM measured after 48 hrs by WST-1 assay relative to control; type: functional; settings: read-out: Activity; outline: as §1
MCF7 [8] = assay: Cytotoxicity against human MCF7 cells assessed as cell viability at 10 uM measured after 48 hrs by WST-1 assay relative to control; type: functional; settings: read-out: Activity; outline: as §1
SAOS-2 [9] = assay: Cytotoxicity against human SAOS-2 cells assessed as cell viability at 10 uM measured after 48 hrs by WST-1 assay relative to control; type: functional; settings: read-out: Activity; outline: as §1
[10] = Cytotoxicity against human MRC5 cells assessed as cell viability at 10 uM measured after 48 hrs by WST-1 assay relative to control; type: cell-based; settings: read-out: Activity; outline: as §1
Jurkat [11] = assay: Cytotoxicity against human Jurkat cells assessed as cell viability at 100 uM measured after 48 hrs by WST-1 assay relative to control; type: functional; settings: read-out: Activity; outline: as §1
MOLT-4 [12] = assay: Cytotoxicity against human MOLT-4 cells assessed as cell viability at 100 uM measured after 48 hrs by WST-1 assay relative to control; type: functional; settings: read-out: Activity; outline: as §1
A549 [13] = assay: Cytotoxicity against human A549 cells assessed as cell viability at 100 uM measured after 48 hrs by WST-1 assay relative to control; type: functional; settings: read-out: Activity; outline: as §1
HT-29 [14] = assay: Cytotoxicity against human HT-29 cells assessed as cell viability at 100 uM measured after 48 hrs by WST-1 assay relative to control; type: functional; settings: read-out: Activity; outline: as §1
PANC-1 [15] = assay: Cytotoxicity against human PANC-1 cells assessed as cell viability at 100 uM measured after 48 hrs by WST-1 assay relative to control; type: functional; settings: read-out: Activity; outline: as §1
A2780 [16] = assay: Cytotoxicity against human A2780 cells assessed as cell viability at 100 uM measured after 48 hrs by WST-1 assay relative to control; type: functional; settings: read-out: Activity; outline: as §1
HeLa [17] = assay: Cytotoxicity against human HeLa cells assessed as cell viability at 100 uM measured after 48 hrs by WST-1 assay relative to control; type: functional; settings: read-out: Activity; outline: as §1
MCF7 [18] = assay: Cytotoxicity against human MCF7 cells assessed as cell viability at 100 uM measured after 48 hrs by WST-1 assay relative to control; type: functional; settings: read-out: Activity; outline: as §1
SAOS-2 [19] = assay: Cytotoxicity against human SAOS-2 cells assessed as cell viability at 100 uM measured after 48 hrs by WST-1 assay relative to control; type: functional; settings: read-out: Activity; outline: as §1
[20] = Cytotoxicity against human MRC5 cells assessed as cell viability at 100 uM measured after 48 hrs by WST-1 assay relative to control; type: cell-based; settings: read-out: Activity; outline: as §1
A549 [21] = assay: Cytotoxicity against human A549 cells assessed as reduction in cell viability incubated for 24 hrs by MTT assay; type: functional, cell-based; settings: A549, 24 h
Outline: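 A-549 cells in DMEM with 10% FBS and 1% penicillin-streptomycin were attached overnight. Compounds were prepared in PBS and serially diluted in DMEM, then incubated 24 h. Viability was read by colorimetric MTT reduction against an untreated control on each plate (100%). IC50 came from four-parameter nonlinear regression of the log concentration-response curve, mean ± SEM. MTC is the highest concentration not differing from control (t-test).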

A549 [22] = assay: Cytotoxicity against human A549 cells assessed as maximum tolerated concentration incubated for 24 hrs by MTT assay; type: functional
Outline: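 A-549 cells in DMEM with 10% FBS and 1% penicillin-streptomycin, left to attach overnight. Compounds made up in PBS, serially diluted in DMEM, incubated 24 h, then viability read by MTT reduction against untreated controls on each plate. MTC taken as the highest concentration showing no significant difference from non-treated control (t-test).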

MOLT-4 [23] = assay: Radioprotective activity against gamma irradiation-induced apoptosis in human MOLT-4 cells assessed as viable cells at 100 uM pretreated with compound for 1 hr followed by gamma irradiation and measured after 24 hrs by annexinV/propidium iodide staining based flow cytometry (reference value: 40 %); type: functional; settings: MOLT-4, light or radiation study, time 25 hrs, read-out: Activity

SMILES	viability at 10 µM (Jurkat [1]) [%]	viability at 10 µM (MOLT-4 [2]) [%]	viability at 10 µM (A549 [3]) [%]	viability at 10 µM (HT-29 [4]) [%]	viability at 10 µM (PANC-1 [5]) [%]	viability at 10 µM (A2780 [6]) [%]	viability at 10 µM (HeLa [7]) [%]	viability at 10 µM (MCF7 [8]) [%]	viability at 10 µM (SAOS-2 [9]) [%]	viability at 48 h, 10 µM [10] [%]	viability at 100 µM (Jurkat [11]) [%]	viability at 100 µM (MOLT-4 [12]) [%]	viability at 100 µM (A549 [13]) [%]	viability at 100 µM (HT-29 [14]) [%]	viability at 100 µM (PANC-1 [15]) [%]	viability at 100 µM (A2780 [16]) [%]	viability at 100 µM (HeLa [17]) [%]	viability at 100 µM (MCF7 [18]) [%]	viability at 100 µM (SAOS-2 [19]) [%]	viability at 48 h, 100 µM [20] [%]	further results
OCCN1CCN(CC(O)COc2ccc3ccccc3c2)CC1 (centres undefined)	97	109	102	92	101	99	109	93	98	103	96	100	102	103	95	91	116	93	91	98	IC50 (A549 [21]): 310 µM; MTD (A549 [22]): 0.02 mM; viability at 100 µM (MOLT-4 [23]): 65%
OCCN1CCN(CC(O)COc2ccccc2)CC1 (centres undefined)	104	92	97	97	90	96	95	104	102	101	91	96	99	97	108	96	107	98	96	101	IC50 (A549 [21]): 5780 µM; MTD (A549 [22]): 0.59 mM; viability at 100 µM (MOLT-4 [23]): 57%
Cc1ccc(C(C)C)c(OCC(O)CN2CCN(CCO)CC2)c1 (centres undefined)	97	87	90	93	91	100	105	100	93	102	98	90	114	64	125	90	132	85	109	90	IC50 (A549 [21]): 360 µM; MTD (A549 [22]): 0.16 mM; viability at 100 µM (MOLT-4 [23]): 58%

Source: ChEMBL document CHEMBL4706495, “A novel class of small molecule inhibitors with radioprotective properties” (Eur J Med Chem, 2020)
